Measured values taken from ChEMBL document CHEMBL1151455, “Increased macrolide resistance of Mycoplasma pneumoniae in pediatric patients with community-acquired pneumonia” (2008).
≈ marks a conversion by molar mass, not a printed value.

Legend:
Format in all cases: functional
[1] = tested on: Mycoplasmoides pneumoniae; assay: Antimicrobial activity against macrolide-susceptible Mycoplasma pneumoniae isolated from pediatric patients with community-acquired pneumonia after 10 to 14 days by microdilution method
Summary of the method: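 Pediatric CAP nasopharyngeal isolates, cultured in PPLO broth from real-time PCR-positive samples; strain M129 as control. Broth microdilution in PPLO broth: inoculum estimated at 10^5 CFU/ml added 1:10 to serially diluted antibiotic. Incubated aerobically at 37°C for 10–14 days, until the antibiotic-free growth control changed colour. MIC taken as lowest concentration preventing colour change; MIC50/MIC90 and range reported.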

[2] = tested on: Mycoplasmoides pneumoniae; assay: Antimicrobial activity against macrolide-resistant Mycoplasma pneumoniae harboring A2064G transition in domain V of 23S rRNA isolated from pediatric patients with community-acquired pneumonia after 10 to 14 days by microdilution method
Summary of the method: (§1)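 Clinical isolates cultured from PCR-positive pediatric nasopharyngeal samples in PPLO broth; resistance mutation identified by full-length 23S rRNA gene sequencing. Broth microdilution in PPLO broth containing serially diluted antibiotics, inoculum estimated at 10^5 CFU/ml in culture. Incubated aerobically at 37°C for 10 to 14 days until the antibiotic-free control changed colour. MIC was the lowest concentration preventing the colour change. Strain M129 served as control.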

[3] = tested on: Mycoplasmoides pneumoniae; assay: Antimicrobial activity against macrolide-resistant Mycoplasma pneumoniae harboring A2063G transition in domain V of 23S rRNA isolated from pediatric patients with community-acquired pneumonia after 10 to 14 days by microdilution method; summary of the method: as §1

CC[C@H]1OC(=O)[C@H](C)[C@@H](O[C@H]2C[C@@](C)(OC)[C@@H](O)[C@H](C)O2)[C@H](C)[C@@H](O[C@@H]2O[C@H](C)C[C@H](N(C)C)[C@H]2O)[C@](C)(O)C[C@@H](C)CN(C)[C@H](C)[C@@H](O)[C@]1(C)O [AZITHROMYCIN]
MIC50 [1]: 0.00049 µg/mL (≈ 0.000654 µM)
MIC90 [1]: 0.00098 µg/mL (≈ 0.00131 µM)
MIC50 [2]: 32 µg/mL (≈ 42.7 µM)
MIC90 [2]: 64 µg/mL (≈ 85.4 µM)
MIC50 [3]: 32 µg/mL (≈ 42.7 µM)
MIC90 [3]: 64 µg/mL (≈ 85.4 µM)

CC[C@H]1OC(=O)[C@H](C)[C@@H](O[C@H]2C[C@@](C)(OC)[C@@H](O)[C@H](C)O2)[C@H](C)[C@@H](O[C@@H]2O[C@H](C)C[C@H](N(C)C)[C@H]2O)[C@](C)(OC)C[C@@H](C)C(=O)[C@H](C)[C@@H](O)[C@]1(C)O [CLARITHROMYCIN]
MIC50 [1]: 0.0039 µg/mL (≈ 0.00521 µM)
MIC90 [1]: 0.0078 µg/mL (≈ 0.0104 µM)
MIC50 [2]: 64 µg/mL (≈ 85.6 µM)
MIC90 [2]: 64 µg/mL (≈ 85.6 µM)
MIC50 [3]: 64 µg/mL (≈ 85.6 µM)
MIC90 [3]: > 64 µg/mL

CC[C@H]1OC(=O)[C@H](C)[C@@H](O[C@H]2C[C@@](C)(OC)[C@@H](O)[C@H](C)O2)[C@H](C)[C@@H](O[C@@H]2O[C@H](C)C[C@H](N(C)C)[C@H]2O)[C@](C)(O)C[C@@H](C)C(=O)[C@H](C)[C@@H](O)[C@]1(C)O [ERYTHROMYCIN]
MIC50 [1]: 0.0078 µg/mL (≈ 0.0106 µM)
MIC90 [1]: 0.0156 µg/mL (≈ 0.0213 µM)
MIC [2]: ≥ 64 µg/mL
MIC50 [2]: > 64 µg/mL
MIC90 [2]: > 64 µg/mL
MIC50 [3]: 64 µg/mL (≈ 87.2 µM)
MIC90 [3]: > 64 µg/mL

CO[C@@H]1[C@@H](O[C@@H]2O[C@H](C)[C@@H](O[C@H]3C[C@@](C)(O)[C@@H](OC(=O)CC(C)C)[C@H](C)O3)[C@H](N(C)C)[C@H]2O)[C@@H](CC=O)C[C@@H](C)[C@@H](O)/C=C/C=C/C[C@@H](C)OC(=O)C[C@H]1OC(C)=O [JOSAMYCIN]
MIC50 [1]: 0.0313 µg/mL (≈ 0.0378 µM)
MIC90 [1]: 0.0625 µg/mL (≈ 0.0755 µM)
MIC50 [2]: 64 µg/mL (≈ 77.3 µM)
MIC90 [2]: > 64 µg/mL
MIC50 [3]: 8 µg/mL (≈ 9.66 µM)
MIC90 [3]: 16 µg/mL (≈ 19.3 µM)

C[C@H]1COc2c(N3CCN(C)CC3)c(F)cc3c(=O)c(C(=O)O)cn1c23.C[C@H]1COc2c(N3CCN(C)CC3)c(F)cc3c(=O)c(C(=O)O)cn1c23.O [LEVOFLOXACIN]
MIC50 [1]: 0.5 µg/mL
MIC90 [1]: 1 µg/mL
MIC50 [2]: 1 µg/mL
MIC90 [2]: 1 µg/mL
MIC50 [3]: 1 µg/mL
MIC90 [3]: 1 µg/mL

CN(C)c1ccc(O)c2c1C[C@H]1C[C@H]3[C@H](N(C)C)C(O)=C(C(N)=O)C(=O)[C@@]3(O)C(O)=C1C2=O [MINOCYCLINE]
MIC50 [1]: 0.5 µg/mL (≈ 1.09 µM)
MIC90 [1]: 1 µg/mL (≈ 2.19 µM)
MIC50 [2]: 0.5 µg/mL (≈ 1.09 µM)
MIC90 [2]: 1 µg/mL (≈ 2.19 µM)
MIC50 [3]: 0.5 µg/mL (≈ 1.09 µM)
MIC90 [3]: 1 µg/mL (≈ 2.19 µM)

CCCC(=O)O[C@H]1[C@H](C)O[C@@H](O[C@H]2[C@H](N(C)C)[C@@H](O)[C@H](O[C@H]3[C@@H](CC=O)C[C@@H](C)[C@@H](O)/C=C/C=C/C[C@@H](C)OC(=O)C[C@@H](O)[C@@H]3OC)O[C@@H]2C)C[C@@]1(C)OC(=O)CC [ROKITAMYCIN]
MIC50 [1]: 0.0156 µg/mL (≈ 0.0188 µM)
MIC90 [1]: 0.0156 µg/mL (≈ 0.0188 µM)
MIC50 [2]: 16 µg/mL (≈ 19.3 µM)
MIC90 [2]: 16 µg/mL (≈ 19.3 µM)
MIC50 [3]: 0.125 µg/mL (≈ 0.151 µM)
MIC90 [3]: 0.25 µg/mL (≈ 0.302 µM)

CC[C@H]1OC(=O)[C@H](C)C(=O)[C@H](C)[C@@H](O[C@@H]2O[C@H](C)C[C@H](N(C)C)[C@H]2O)[C@](C)(OC)C[C@@H](C)C(=O)[C@H](C)[C@H]2N(CCCCn3cnc(-c4cccnc4)c3)C(=O)O[C@]12C [TELITHROMYCIN]
MIC50 [1]: 0.00098 µg/mL (≈ 0.00121 µM)
MIC90 [1]: 0.00195 µg/mL (≈ 0.0024 µM)
MIC50 [2]: 4 µg/mL (≈ 4.93 µM)
MIC90 [2]: 16 µg/mL (≈ 19.7 µM)
MIC50 [3]: 32 µg/mL (≈ 39.4 µM)
MIC90 [3]: 64 µg/mL (≈ 78.8 µM)
